Most compounds without a hit are left out; they make up all but 4.6% or so of the library.
p97 ATPase inh – blocks human p97 ATPase activity; recombinant p97 ATPase, Kinase-Glo ATP luminescence, 3 h; P55072; 220,000 compounds, 0.42% hits; inhibition, % at 8 µM; in the data active = inhibition above about 15%;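 note: 0% = DMSO vehicle and 100% = wells lacking enzyme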
Target sequence (P55072 whole entry, looked up): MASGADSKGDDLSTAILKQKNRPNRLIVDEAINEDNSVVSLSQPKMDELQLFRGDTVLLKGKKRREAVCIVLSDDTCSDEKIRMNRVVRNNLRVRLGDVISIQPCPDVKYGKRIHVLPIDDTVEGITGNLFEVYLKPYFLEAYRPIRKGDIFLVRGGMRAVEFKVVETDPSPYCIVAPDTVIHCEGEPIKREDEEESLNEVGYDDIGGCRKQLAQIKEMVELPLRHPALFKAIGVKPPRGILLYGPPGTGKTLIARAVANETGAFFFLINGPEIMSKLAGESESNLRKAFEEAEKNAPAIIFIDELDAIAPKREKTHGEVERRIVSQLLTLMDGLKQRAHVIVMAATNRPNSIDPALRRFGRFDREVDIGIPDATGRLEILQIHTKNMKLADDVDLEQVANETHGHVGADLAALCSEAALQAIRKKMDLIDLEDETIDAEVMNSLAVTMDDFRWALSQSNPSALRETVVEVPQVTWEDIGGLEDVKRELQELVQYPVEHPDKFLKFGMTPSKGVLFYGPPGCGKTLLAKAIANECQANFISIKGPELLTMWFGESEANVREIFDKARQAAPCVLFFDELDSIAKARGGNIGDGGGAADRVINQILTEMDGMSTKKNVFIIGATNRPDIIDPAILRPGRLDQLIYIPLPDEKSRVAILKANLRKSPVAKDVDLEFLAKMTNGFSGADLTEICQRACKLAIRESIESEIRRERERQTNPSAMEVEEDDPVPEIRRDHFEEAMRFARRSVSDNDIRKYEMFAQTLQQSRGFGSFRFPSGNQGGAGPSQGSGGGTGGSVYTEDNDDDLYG
APP 5'UTR act – APP 5'UTR luciferase reporter activation. 190,000 compounds, 1% hits. SH-SY5Y APP 5'UTR luciferase reporter, luminescence; zero percent = DMSO vehicle wells. activation, % at 2 µM;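 active = activation above a set limit, based on mean plus 3 SD of controls, cut at about 140% in these data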
Wee1 degr inh – inhibitors of human Wee1 degradation | P30291 | HeLa Luc-Wee1K328M stability, luciferase luminescence; 100% = proteasome inhibitor MG132 effect | reporter increase, % at 5 µM | 220,000 compounds, 1.2% hits | AID 1321;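 active = activation above the mean of all tested compounds plus 3 SD, set per screening run, cut at about 8.8% in these data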;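 note: cells exposed to compound for 20 h before luminescence read; 0% = DMSO alone and 100% = MG132 at 30 µM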
MDM2 E3 inh – Mdm2 E3 ligase (human) inhibition | 210,000 compounds, 0.11% hits | cell-based MDM2 ubiquitination luciferase reporter, 2 h; 0 = plate control, 100 = twice control, blank-subtracted | AID 1230 | signal enhancement, % at 5 µM | Q00987;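 active = signal enhancement of 30% or more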;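 note: luminescence tracks abundance of the self-degrading MDM2-luciferase fusion protein; higher signal means inhibition of MDM2 E3 ligase activity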
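Assay system: stable mammalian line carrying autodegrading MDM2–luciferase fusion reporter; amount: 2000 cells seeded into each well; buffer or medium: DMEM; benchmarks: plate control and blank wells; signal: luciferase luminescence; timing: 2 h compound exposure at 37 °C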
STAT1 act – increases IFN-gamma driven STAT1 reporter signal | NIH 3T3 STAT1-luciferase reporter, luminescence; 100% = IFN-gamma alone, no compound | activation (% of control), % at 5.5 µM | 200,000 compounds, 2.6% hits;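 active = activation above the screen-wide mean activation plus 3 SD, cut at about 130% in these data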;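 note: raw ratio to IFN-gamma control signal so 100% means no change and 0% no light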
NF-kB neuron act – NF-kB expression increase, human neuronal cells | NF-kB reporter expression; stronger effect = higher value | fold change at 12.5 µM | 190,000 compounds, 1.6% hits; in the data active = fold change above about 3.3
The depositor's hits bear a star; nt = not tested or not shown.

SMILES	p97 ATPase inh	APP 5'UTR act	Wee1 degr inh	MDM2 E3 inh	STAT1 act	NF-kB neuron act
Cc1ccc(/C=N/NC(=O)Cn2nnc(N)n2)o1	0	nt	2	-7	nt	nt
CCOc1ccccc1NC(=S)NCCc1ccccc1	1	22	1	-17	91	1
COc1ccccc1OCC(=O)Nc1cc(S(=O)(=O)N2CCCCC2)ccc1N1CCCCC1	0	12	0	78*	95	0.84
CCN(C(=O)COC(=O)c1cc(-c2cccs2)nc2ccccc12)C1CCS(=O)(=O)C1 (centres undefined)	2	-13	6	-2	101	0.71
Cc1cc(=O)n2[nH]c(N)c(N=Nc3ccccc3F)c2n1	2	1	-2	2	105	1.4
Fc1ccc(-n2nnc(-c3cccnc3Cl)n2)cc1	2	149*	4	nt	144*	5.8*
CCn1c(C)csc1=NC(=O)c1ccccc1	5	20	0	-9	101	1.3
CCC(=O)Nc1cccc(C(=O)/C=C/c2ccc(F)cc2)c1	2	22	1	-13	102	3.8*
O=C(/C=C\Nc1cccc(F)c1)c1cccs1	1	189*	4	-41	149*	7.7*
C#Cc1ccc([C@@H]2C=C(C(=O)NC3CC3)O[C@H](OCCCCO)C2)cc1	nt	nt	nt	4	nt	nt
COc1ccc2cc(C(=O)C3CCCN(C(=O)/C=C/c4ccccn4)C3)ccc2c1 (centres undefined)	1	-5	-1	7	94	0.99
COc1ccc(-c2nsc(SCC(=O)Nc3ccc4c(c3)OCO4)n2)cc1	2	68	0	32*	97	1.4
CCCNC(=O)c1noc2c1CCc1cc(OC)ccc1-2	-6	160*	10*	-26	110	6.1*
Cn1c(N=NC(=O)c2ccccc2)c(O)c2ccccc21	-8	135	-1	-49	143*	2.8
CC(C)(C)S(=O)(=O)c1cnc2c(-c3ccsc3)cnn2c1N	2	85	-2	12	132*	1
Cc1cccc2nc(COc3ccc4ccccc4c3Br)cn12	-5	nt	11*	nt	nt	nt
O=C(Cc1ccccc1)Nc1ccccc1N1CCCC1	-6	-1	-3	-3	93	1.1
CCO[C@H]1OC(C(=O)N2CCCCCCC2)=C[C@@H](C)[C@@H]1CCCO	1	8	0	nt	93	1.1
CC(C)N=C1NN=C(c2ccc(Cl)c(Cl)c2)CS1	2	172*	0	-48	136*	8.6*
Cc1ccc2nc(-c3ccc(NC(=O)COC(=O)c4ccc(=O)[nH]c4)cc3)sc2c1	-3	165*	4	-25	135*	6.5*
NNC(=O)c1sc(-c2ccc(Cl)cc2)cc1N	0	7	3	-1	134*	1.1
c1cncc(-c2noc(-c3cccc4ccccc34)n2)c1	-3	-7	3	-10	126	3
COc1ccc2occ(C(=O)c3cccs3)c2c1	4	55	3	-12	128	4.3*
O=C(Nc1ccc(Cl)cc1)N1CCC(c2ccccc2)C1 (centres undefined)	2	169*	9	nt	146*	6.2*
Cc1nc2ccc(-c3nc4ccccc4[nH]3)cc2[nH]1	9	155*	-2	-29	125	3.5*
SMILES	p97 ATPase inh	APP 5'UTR act	Wee1 degr inh	MDM2 E3 inh	STAT1 act	NF-kB neuron act
O=C(NCCC1=CCCCC1)Nc1ccc2nsnc2c1	-2	165*	2	-19	133*	6.4*
O=c1cc(-c2ccccc2)nc2c(-c3ccccc3)c(C(F)(F)F)[nH]n12	3	nt	-4	-8	nt	nt
CN(C)c1ccccc1C(=O)c1ccccc1N(C)C	-5	-91	4	-4	132*	2.5
CCOC(=O)C1(CCCc2ccccc2)CCN(C(=O)CCC2=NNC(=O)CC2)CC1	-3	9	11*	-11	93	1.1
CSc1nc2ccc(NC(=O)NC(=O)c3c(F)cccc3F)cc2s1	-1	nt	4	-16	nt	nt
O=C1NC(c2ccccc2)Nc2c1sc(=S)n2-c1ccccc1 (centres undefined)	-3	-18	8	-9	82	1
CC(C)C1N(C(N)=S)N=CC1(C)C (centres undefined)	0	nt	2	-16	nt	nt
CCOC(=O)C1(Cc2ccc(OC)cc2)CCN(C(=O)CCn2cccn2)CC1	4	nt	7	-8	nt	nt
Cc1nc(C)c(C(=O)O)s1	4	nt	-2	nt	nt	nt
COc1cccc(-c2cc(C(=O)Nc3cccnc3)no2)c1	0	-17	1	3	132*	4.9*
CCCCCCNC(=O)CC(NS(=O)(=O)c1ccc(OC)cc1)C(C)C (centres undefined)	-2	18	1	2	105	1
COc1ccc(N(CC(=O)Nc2c(C)n(C)n(-c3ccccc3)c2=O)S(=O)(=O)c2ccc(C)cc2)cc1	5	-14	-4	0	98	0.91
CN1CCN(c2nc(-c3cccs3)cs2)CC1	2	3	-1	-2	111	1.3
COc1ccc(-c2nc3ccccc3s2)cc1	-4	169*	2	-82	33	3.2
Cc1ccc(Sc2ccc(NC(=O)CCl)cc2)cc1C	-4	-24	4	-10	105	0.99
CCc1ccc(NCc2nc3ccccc3c(=O)[nH]2)cc1	-2	111	0	-14	125	1.7
COC(=O)CN1C(=O)S/C(=C/c2cc(C)n(C)c2C)C1=O	-4	22	-1	-1	130*	2.1
C/C(=N\NC(=O)c1ccccn1)C12CC3CC(CC(C3)C1)C2	1	86	-1	-8	150*	1.8
O=C(NCc1ccco1)c1ccc(Cn2cc([N+](=O)[O-])cn2)o1	0	15	-1	-5	95	1
O=C(Nc1ccccc1)Nc1cccc2nsnc12	-1	121	3	-17	140*	4.3*
COc1ccc(N=Cc2c(O)c3ccccc3oc2=O)cc1	1	14	0	-17	140*	0.93
O=C(NCCSc1ccccn1)c1ccc(Cl)cc1Cl	-3	120	-1	-21	125	4.5*
CC(C)CNC(CC(=O)O)c1ccccc1 (centres undefined)	1	14	9.6*	-14	90	1.3
CC(=O)c1sc(NC(=O)c2ccc(C)c(C)c2)nc1C	4	172*	2	-25	147*	2.9
CCC(CC)NC(=O)Cc1ccc(F)cc1	1	12	4	-2	99	1
Cc1ccc(S(=O)(=O)Nc2cccc3ncccc23)s1	2	-56	-1	-27	187*	0.16
O=C(Nc1ccccc1)C1=C[C@H](c2ccc3c(c2)OCO3)C[C@H](OCc2ccc(CO)cc2)O1	4	12	2	nt	110	0.95
O=C(Nc1ccc2c(c1)OCCO2)Nc1ccc2c(c1)OCO2	-1	174*	3	-62	72	6.6*

Screens deposited in PubChem BioAssay by several laboratories.
